Screening data: PubChem BioAssay, Broad Institute
The list is not random: actives were taken first. Their share in the collection is about 2.5%.
ERAP1 HTS inh: blocks human ERAP1 aminopeptidase activity | Q9NZ08 | hit rate 0.15% among 340,000 | inhibition, % at 10.7 µM | recombinant ERAP1, Leu-AMC fluorescence, 60 min;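 active = mean replicate inhibition of at least 30%, or all replicates individually reaching that 30% level; inactive = mean below 30% and not every replicate reaching it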;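 also: 0% = neutral control wells and 100% = L-leucinethiol positive control wells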
PglD DTNB: PglD (C. jejuni) enzyme inhibition. purified PglD enzyme, DTNB colorimetric CoA detection. inhibition, % at 12.5 µM. hit rate 0.098% among 360,000; in the data active = inhibition above about 16%, passing the limit was not always enough; inconclusive = no clear call, values can overlap the other calls
E-sel inducer: induces E-selectin expression in human endothelial cells; P16581; HUVEC E-selectin immunofluorescence imaging; normalized: neutral wells 0, TNF-alpha wells 100; activation, % at 7.58 µM; hit rate 0.37% among 260,000;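 active = mean E-selectin-positive cell signal at least 10% of the positive control, reached in at least 60% of replicates, without over 20% cell loss; inconclusive = no rule given, readout overlaps actives, possibly toxicity-flagged; inactive = the rest, including those meeting only one limit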
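Assay system: HUVEC, human umbilical vein endothelial cells / Amount: 3,000 HUVEC/well / Controls: TNF-alpha positive control, DMSO neutral control / Compound dosing: single concentration / Medium: EGM-2 over gelatin coat / Evaluation: percent E-selectin-positive cells / Signal: immunofluorescence imaging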
DENV2 CPE: inhibitors of DENV2 cytopathic effect | CPE inhibition, % at 9.99 µM | AID 651640 | DENV2-infected cells, cytopathic effect rescue, plate reader | hit rate 1.7% among 350,000; in the data active = CPE inhibition above about 20%, passing the limit was not always enough; inconclusive = no clear call, values can overlap the other calls; tested in BHK-21 cells;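 also: 0% = median of neutral control wells and 100% = median of positive control wells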
SIRT5 inh: blocks human SIRT5 desuccinylation of peptide | Q9NXA8 | Purified SirT5, succinyl-peptide AMC, trypsin-coupled fluorescence | inhibition, % at 15 µM | hit rate 1.1% among 330,000 | AID 652115; in the data active = inhibition above about 15%; inconclusive = no clear call, values can overlap the other calls
Target sequence (Q9NXA8 whole entry, looked up): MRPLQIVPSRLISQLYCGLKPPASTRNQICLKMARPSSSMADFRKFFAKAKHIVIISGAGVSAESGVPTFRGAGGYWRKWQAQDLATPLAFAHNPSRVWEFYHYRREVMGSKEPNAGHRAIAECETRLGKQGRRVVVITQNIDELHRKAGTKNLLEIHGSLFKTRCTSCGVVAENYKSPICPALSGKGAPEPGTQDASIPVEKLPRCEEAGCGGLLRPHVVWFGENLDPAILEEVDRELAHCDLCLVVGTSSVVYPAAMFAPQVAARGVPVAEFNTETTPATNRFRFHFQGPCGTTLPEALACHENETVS
* = called active by the depositor; ? = inconclusive; · = no result given.

SMILES	ERAP1 HTS inh	PglD DTNB	E-sel inducer	DENV2 CPE	SIRT5 inh
O=C(Nn1c(-c2ccncc2)nc2ccccc2c1=O)c1ccccc1Br	0	·	114*	-3	-1
C[C@@H]1CN([C@H](C)CO)C(=O)Cc2cc(NS(=O)(=O)c3ccc(F)cc3)ccc2O[C@@H]1CN(C)S(=O)(=O)c1ccc(Cl)cc1	·	0	69*	-8	·
COc1ccc2ccccc2c1/C=N/NC(=O)c1nnn(-c2nonc2N)c1C(C)C	-3	8	1	9	28*
O=P(OC1CCCCC1)(OC1CCCCC1)C(O)c1c(Cl)cccc1Cl (stereo unspecified)	·	-3	·	·	·
C[C@H](O)C#Cc1ccc2c(c1)O[C@@H](CN(C)Cc1ccc(-c3ccccc3)cc1)[C@H](C)CN([C@H](C)CO)S2(=O)=O	-1	1	0	0	28*
CCN(CC)CCCn1c2c(c(SCC(=O)Nc3cc(C)cc(C)c3)nc1=O)CCC2	1	9	·	22*	-2
N#Cc1c(SCC(=O)Nc2nccs2)sc2c(O)cc(=O)[nH]c12	1	0	0	-2	26*
COc1ccc(S(=O)(=O)NN(C)C(=O)c2nn(-c3ccccc3)ccc2=O)cc1	-3	-3	27*	0	1
CCCCOc1ccc(CSc2nc(C)[nH]c2[N+](=O)[O-])cc1[N+](=O)[O-]	·	-3	·	-7	1
CC(C)NC(=O)N(C)C[C@@H]1Oc2c(NC(=O)c3ccc(-c4nccs4)cc3)cccc2C(=O)N([C@@H](C)CO)C[C@H]1C	-1	1	52*	1	2
O=C(O)CC/C(=N/NC(=O)CNC(=O)Cc1ccccc1)c1ccccc1	0	·	2	-1	-2
O=C(C[C@H]1CC[C@H]2[C@@H](COC[C@@H](O)CN2C(=O)Nc2ccc(Cl)c(Cl)c2)O1)NCc1ccc(Cl)cc1	-1	2	0	29*	-2
COC(=O)[C@@]1(Cc2ccccc2)[C@H]2C(=O)N(Cc3ccccc3)C(=O)[C@H]2[C@H]2CN=C(SCc3ccccc3)N21	0	-2	·	8	-5
CC(C)NC(=O)Nc1ccc2c(c1)C(=O)N([C@H](C)CO)C[C@H](C)[C@@H](CN(C)Cc1ccc(C(=O)O)cc1)OCCCC[C@@H](C)O2	-1	-2	0	-11	-1
C[C@@H](NC(=O)C[C@@H]1CC[C@@H](NC(=O)c2cccnc2)[C@H](CO)O1)c1ccccc1	-2	-2	0	2	1
CCOC(=O)c1nnn(CC(=O)NC(=O)Nc2ccccc2)c1C(=O)OCC	·	·	-2	-4	0
O=C1CC(N2CCSCC2)C(=O)N1c1cccc(Br)c1 (stereo unspecified)	0	6	43*	0	-1
C[C@H](CO)N1C[C@H](C)[C@H](CN(C)Cc2ccccc2C(F)(F)F)OCc2ccccc2-c2c(n(C)c3ccccc23)C1=O	-3	·	19	26*	0
C[C@H]1CN([C@@H](C)CO)C(=O)CCCn2nncc2CO[C@@H]1CN(C)Cc1ccc(C(=O)Nc2ccccc2N)cc1	0	6	0	-6	-2
Cc1cc(NC(=O)c2ccc(F)cc2)no1	-1	0	·	-1	·
COc1cccc(-c2ccc([C@H]3[C@H]4CN(S(=O)(=O)c5cn(C)cn5)CCCCN4[C@H]3CO)cc2)c1	1	1	0	-2	1
C[C@@H]1CN([C@H](C)CO)C(=O)c2cccc(NC(=O)c3ccc(-c4nccs4)cc3)c2O[C@@H]1CN(C)C(=O)Nc1ccc(F)cc1	0	-1	-14	63*	5
O=C(Nc1ccc(S(=O)(=O)N2CCCCC2)cc1)C1CCN(C(=O)c2ccco2)CC1	2	3	0	-6	-2
CO/N=C/C(C#N)=C/c1cc(C(=O)c2ccc(F)cc2)cn1C	7	·	·	?	2
COc1cccc(/C=C2/SC(=S)N(CCC(=O)N3CCOCC3)C2=O)c1	2	-2	·	-4	1
SMILES	ERAP1 HTS inh	PglD DTNB	E-sel inducer	DENV2 CPE	SIRT5 inh
Cc1cccc(S(=O)(=O)N2CC[C@@H]3[C@H](CO)N(C)c4ccc(-c5ccccc5F)cc4[C@@H]32)c1	-2	-11	2	-8	5
O=C(Nc1ccc(F)cc1)N1CCCCN2[C@@H](CO)[C@H](c3ccc(-c4ccccc4F)cc3)[C@@H]2C1	2	2	·	3	2
C[C@H](NC(=O)C[C@@H]1CC[C@H]2[C@@H](COC[C@H](O)CN2C(=O)Nc2ccccc2)O1)c1ccccc1	1	1	0	31*	-3
COc1ccc(CNC(=O)C(OC(=O)c2nsc(Cl)c2Cl)C(C)C)cc1 (stereo unspecified)	-16	-3	-5	-2	4
COc1ccc(CN(C)C[C@H]2OCCCC[C@@H](C)Oc3ccc(N(C)C)cc3C(=O)N([C@@H](C)CO)C[C@H]2C)cc1	0	-1	0	-4	-2
CNC[C@@H]1Oc2ccc(NS(C)(=O)=O)cc2C(=O)N([C@@H](C)CO)C[C@@H]1C	·	·	33*	·	·
